In the library only some 3.7% were active in any assay of this set; here they are far more common.
Arbovirus anti: antivirals against arbovirus infection; arbovirus infection cell-based antiviral screen; 200,000 compounds, 0.37% hits; inhibition, % at 10 µM; in the data active = inhibition above about 30%
PKD1 kinase inh: inhibitors of human PKD1 kinase; Q15139; PKD1 kinase fluorescence polarization assay; inhibition, % (concentration not given with the values); 200,000 compounds, 0.056% hits; AID 797; in the data active = inhibition above about 50%
Cl transport mod: modulators of human KCC2 chloride dependent transport. Q9H2X9. KCC2 cells, thallium flux FluoZin-2 fluorescence. B-score of Tl+ flux slope (higher = more flux/activation; lower = inhibition) at 10 µM. 190,000 compounds, 2.2% hits. AID 1456;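 active = thallium flux slope and its plate-corrected score both differing from the plate sample mean at a set confidence after two filtering rounds, in either direction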;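 also: slope of fluorescence scaled to starting intensity during 10 to 20 s after thallium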
ROMK primary: human ROMK K+ channel modulation, primary screen; P48048; Tet-inducible ROMK, thallium flux fluorescence; actives lie on both sides; B-score at 10 µM; 130,000 compounds, 2% hits;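 active = signal ratio slope over the read window, or its plate-corrected B-score, at least 3 SD from the plate mean, either direction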;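 also: B-score of the F/F0 ratio slope over 7 to 12 s after thallium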
Target sequence (P48048 whole entry, looked up): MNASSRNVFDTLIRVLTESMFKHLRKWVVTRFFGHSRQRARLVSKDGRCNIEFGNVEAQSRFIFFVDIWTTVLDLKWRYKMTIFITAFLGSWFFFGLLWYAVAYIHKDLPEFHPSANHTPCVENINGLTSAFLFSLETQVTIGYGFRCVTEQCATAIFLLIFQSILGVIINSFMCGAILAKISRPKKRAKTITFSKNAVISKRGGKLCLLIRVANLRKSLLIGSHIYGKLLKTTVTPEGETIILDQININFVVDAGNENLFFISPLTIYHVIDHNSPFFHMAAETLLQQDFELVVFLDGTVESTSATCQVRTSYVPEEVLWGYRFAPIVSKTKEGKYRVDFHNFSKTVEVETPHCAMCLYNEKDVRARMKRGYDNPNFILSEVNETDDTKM
MDM2 E3 inh: blocks human Mdm2 ubiquitin ligase activity; Q00987; 210,000 compounds, 0.11% hits; cell-based MDM2 ubiquitination luciferase reporter, 2 h; 0 = plate control, 100 = twice control, blank-subtracted; AID 1230; signal enhancement, % at 5 µM;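 active = signal enhancement of 30% or more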;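 also: luminescence tracks abundance of the self-degrading MDM2-luciferase fusion protein; higher signal means inhibition of MDM2 E3 ligase activity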
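Test system: mammalian cells stably expressing self-ubiquitinating, self-degrading MDM2 E3–luciferase fusion; Amount: 2000 cells in each well; Medium: DMEM; Schedule: 4 h settle plus 2 h compound, 37 °C; Technique: SteadyLite luciferase luminescence after 15 min room-temperature reagent incubation; Benchmarks: plate control and blank wells.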
Calpain2 inh: blocks pig calpain II enzyme activity; purified calpain II, fluorogenic peptide substrate, 30 min; 220,000 compounds, 0.37% hits; inhibition, % at 16 µM; AID 1236;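 active = inhibition above about 50%, limit read from the data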
KCC2 secondary: KCC2 (human) modulation, secondary assay | 3,700 compounds, 15% hits | normalised thallium flux (F/F0 slope) at 10 µM | shares compounds with Cl transport mod | HEK293-KCC2, thallium flux, FluoZin2 fluorescence; active compounds read high;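 active = thallium flux slope above the same plate's solvent-only control mean plus 3 SD; inconclusive = the two replicate wells disagree; inactive = no significant difference from solvent-only control wells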
KCC2 bumet counter: thallium flux persisting under bumetanide in KCC2 cells, counter-screen secondary assay. shares compounds with Cl transport mod. HEK293-KCC2 + bumetanide/ouabain, thallium flux FluoZin2; active compounds read high. normalized thallium flux at 10 µM. 3,700 compounds, 49% hits. AID 1714;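 active = thallium entry rate above the same plate's blocked-transporter control wells by more than 3 SD; inconclusive = the two repeat wells disagree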;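 also: raw slope of fluorescence over initial fluorescence between 10 and 20 s after thallium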
KCC2 sec2: KCC2 (human) modulation, second secondary assay; shares compounds with Cl transport mod; HEK293-KCC2, thallium flux FluoZin2 fluorescence; actives lie on both sides; F/F0 rise rate, 10–20 s post-thallium; normalized thallium flux at 10 µM; 3,700 compounds, 23% hits; AID 1715;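 active = thallium flux slope more than 3 SD above or below the plate's solvent-only control mean, mostly below; inconclusive = the two repeat wells disagreed; inactive = no significant shift from solvent-only controls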;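 also: raw slope with 0.1% DMSO as baseline and bumetanide as block control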
HEK293 Tl flux: parental HEK flux effect, counter-screen; shares compounds with Cl transport mod; HEK293 parental cells, thallium flux FluoZin2, ouabain; baseline-ratio fluorescence slope, 10–20 s after thallium; thallium flux rate (normalised fluorescence) at 10 µM; 3,700 compounds, 46% hits; AID 1716;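 active = thallium flux rate significantly above the same plate's solvent-only control wells, beyond their mean plus 3 SD; inconclusive = the two replicate wells gave conflicting results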
KCC2 ouabain: confirmation of human KCC2 modulators with ouabain; HEK293-KCC2, thallium flux FluoZin2 fluorescence; bidirectional: low = inhibitor, high = activator; raw Tl+ flux slope (below DMSO = inhibition, above = activation) at 10 µM; 3,700 compounds, 48% hits; shares compounds with Cl transport mod; AID 1717;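 active = thallium flux slope beyond 3 SD from same-plate DMSO control mean in most replicates, usually higher, sometimes lower; inconclusive = repeat tests gave conflicting results; inactive = no significant difference from controls in most replicates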;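 also: slope of initial-normalized fluorescence between seconds 10 and 20 after thallium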
HEK293 Tl flux2: parental HEK flux effect, counter-screen 2 | shares compounds with Cl transport mod | HEK293 parental, thallium flux FluoZin-2 fluorescence slope | thallium flux slope at 10 µM | 3,700 compounds, 33% hits | AID 1718;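 active = thallium flux slope above the same plate's solvent-control mean plus 3 SD in both duplicate wells; inconclusive = duplicate wells that disagreed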;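 also: run without ouabain in cells lacking the KCC2 cotransporter; slope of fluorescence scaled to its starting value between 10 and 20 s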
* = called active by the depositor; ? = inconclusive; / = no result given.

SMILES	Arbovirus anti	PKD1 kinase inh	Cl transport mod	ROMK primary	MDM2 E3 inh	Calpain2 inh	KCC2 secondary	KCC2 bumet counter	KCC2 sec2	HEK293 Tl flux	KCC2 ouabain	HEK293 Tl flux2
COc1ccc(Oc2ccc(/C=C/C(=O)c3cccc(OC)c3)cc2[N+](=O)[O-])cc1	3	-7	1.4	0.11	12	-21	/	/	/	/	/	/
Cc1ccc(-c2csc3nc(SCC(N)=O)n(Cc4ccccc4)c(=O)c23)cc1	-4	-13	6.7*	0.0039	11	8	0.011	0.021*	0.033	0.028*	0.026*	0.012
CC(=O)c1ccc(S(=O)(=O)N2CCN(C)CC2)cc1	-5	-6	0.61	0.97	-1	10	/	/	/	/	/	/
CCCCCCNc1c([N+](=O)[O-])cc(C)cc1[N+](=O)[O-]	/	-1	0.94	/	/	/	/	/	/	/	/	/
COc1ccccc1N(CC(=O)NC(C)(C)C)S(=O)(=O)c1cccs1	2	-5	-0.027	0.04	8	-8	/	/	/	/	/	/
Cc1cccc(NC(=S)N/N=C2/CCCCc3ccccc32)c1	-5	-12	7.9*	0.23	-13	25	0.0086	0.036*	0.046*	0.042*	0.037*	0.024*
O=C(O)c1ccccc1C(=O)Nc1n[nH]c(=S)s1	2	2	-0.39	/	-6	-18	/	/	/	/	/	/
CCOC(=O)/C(C#N)=C/c1c(OCC)n(CC)c2ccccc12	-5	5	-1.9	/	-8	18	/	/	/	/	/	/
CCc1ccc(-c2cn(C3CCCCC3)c(=S)[nH]2)cc1	4	6	6*	0.83	-7	-26	0.019	0.05*	0.03	0.012*	0.023*	?
Cc1ccccc1C(=O)NC(=S)NCCC1=CCCCC1	-2	3	4.4*	-0.98	-7	39	0.011	0.016*	0.034	0.026*	0.027*	?
CCN(CC)S(=O)(=O)c1ccc(N2CCOCC2)c(NC(=O)C2CCCO2)c1 (stereo unspecified)	/	/	0.027	/	/	-12	/	/	/	/	/	/
Oc1c(Br)cc(Br)cc1/C=N/NC(=S)N[C@H]1CC2C=CC1C2 (stereo partly specified)	/	/	4.8*	/	-19	-10	0.0079	0.014*	0.03	0.01*	?	0.0094
O=[N+]([O-])c1ccc(O)c(/C=N/n2cnc3ccccc32)c1	-4	-2	-4.5*	/	-12	8	0.0055	0.0049	0.021*	0.0061*	0.013*	?
COc1cc(/C=N/NC(=O)CN(Cc2ccccc2)S(=O)(=O)c2ccc3c(c2)OCCO3)ccc1O	-7	-7	-4.4*	-0.00046	-2	-80	0.0084	0.007	?	0.0063	0.014*	0.01
CCn1c(=O)[nH]c(=O)c2c(N)c(C(=O)c3cc(F)ccc3F)sc21	/	/	-0.8	/	/	5	/	/	/	/	/	/
Cc1ccnc(N2CCN(C(=O)CSc3nc4ccccc4nc3N3CCC(C)CC3)CC2)c1	-3	2	4.8*	/	-3	27	0.0056	0.0087*	0.034	0.0094*	?	?
NC(=S)NNC(=O)Nc1ccc(Cl)c(Cl)c1	-2	-4	0.95	-0.18	-9	14	/	/	/	/	/	/
COc1ccc(N=Nc2ccc(O)c3ncccc23)cc1	/	/	32*	/	/	4	0.019	0.034*	0.032	0.02*	0.027*	0.019*
CC(C)(C)c1ccc(NNC(=O)C2CCC2)cc1	/	/	-0.72	/	-5	13	/	/	/	/	/	/
Cc1ccc(-c2csc3ncn(CC(=O)N4CCOCC4)c(=O)c23)cc1C	4	-6	/	-1.2	-56	-4	0.011	?	0.036	0.0048	0.021	0.012

From PubChem BioAssay
